Dynein cargo inh: blocks dynein driven cargo transport along microtubules. z-score, hits read low. 220,000 compounds, 0.47% hits. 3617.4 mouse cells, GR-EGFP nuclear translocation imaging; test concentration mostly 20 µM; stimulated with dexamethasone, 1 µM; hits give low values. AID 1381;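 active means plate z-score of nuclear minus cytoplasmic receptor signal below a set negative limit, without overly bright fluorescence or cell loss, cut at about -3.5 in these data, passing the limit was not always enough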;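 further: z-score of nuclear minus cytoplasmic ring GR-EGFP intensity difference per well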
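Medium: Induction medium lacking tetracycline, stripped serum | Probe or stimulus: 1.0 µM final dexamethasone stimulus | Schedule: 48 h induction, then 1 h compound, then 30 min agonist, 37 °C | Signal: Automated 10x imaging of fixed Hoechst-stained cells | Evaluation: Per-cell GR-EGFP intensity, nucleus versus surrounding cytoplasmic ring, well-averaged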
b-catenin transl: beta-catenin nuclear translocation modulation. 190,000 compounds, 0.3% hits. HeLa beta-catenin nuclear translocation, immunofluorescence imaging. AID 1665. nuclear translocation activity, % at 5 µM;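 active means nuclear translocation activity above 50% at 5 µM, with a well cell count of 50 or more; inconclusive means wells under 50 cells across six images, flagged as toxic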;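 further: per-cell ratio of nuclear to cytoplasmic median beta-catenin stain intensity; plate controls were DMSO negative control for no effect and GSK-3 inhibitor IX positive control for full effect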
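Assay system: human HeLa cells, native beta-catenin; doses: 5 µM primary, 0.02–20 µM confirmation; incubation: compound treatment 24 h, 37°C, 5% CO2; technique: fluorescence imaging of beta-catenin antibody stain plus DAPI; measure: % activation, nuclear-to-cytoplasmic median beta-catenin signal ratio per cell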
Ins promoter up: MIN6 insulin promoter up-regulation | MIN6 insulin promoter-GFP reporter, high-content imaging; hits give high values | z-score at 5 µM | 190,000 compounds, 0.3% hits | AID 1625;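 active means z-score above 3 at 5 µM with at least 500 cells counted in the well; inconclusive means wells under 500 cells, flagged as cytotoxic or low count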
Autophagy mod: autophagy modulation, high-content screen; 190,000 compounds, 0.98% hits; MEF GFP-LC3 puncta imaging; test concentration mostly 10 µM; AID 463193; calls only at 10 µM (by protocol);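 active means percentage of spot-positive cells more than 3 SD above its plate mean, without a fluorescence outlier flag or 80% toxicity; inconclusive means no clear call, values can overlap the other calls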;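 further: spot-positive cell cutoff set from DMSO-treated cells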
MT stabilize HCS: microtubule stabilization, imaging screen | HeLa tubulin immunostaining HCS, 24 h; share of cells brighter than vehicle mean+2SD | % tubulin-high responders, % at 10 µM | 200,000 compounds, 0.83% hits;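 active means plate Z-score above 3 for both tubulin-high and condensed-nucleus cell shares, with cell loss under 80%, at 10 µM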;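 further: anti alpha tubulin signal scored within the nucleus-defined area of each cell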
Dynein inh conf: dynein cargo transport inhibition, confirmation | shares compounds with Dynein cargo inh | 3617.4 GR-EGFP nuclear translocation imaging, dexamethasone-induced | calls only at 20 µM | 1,000 compounds, 69% hits | AID 463116;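 active means inhibition of receptor movement into the nucleus at or above a set limit in both runs, with normal cell brightness and cell count; inconclusive means limit reached in only one run, brightness and count normal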;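 further: dexamethasone at 1 µM final in well for 30 min; nuclear minus cytoplasmic GR-EGFP mean intensity difference in channel 2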
* hit, by the source's call. Only some compounds are listed: those with a hit (about 2.3% of all), similar ones and a draw of the others.

`O=C(N/N=C/C(Br)=C/c1ccccc1)c1ccncc1` gave Dynein cargo inh -0.97, b-catenin transl -4 and Ins promoter up 0.53.
Screening COc1ccc2nc(N3CCCC3)c(C#N)cc2c1 returned Dynein cargo inh -4.2*, Ins promoter up -0.97, Autophagy mod inactive, MT stabilize HCS 3 and Dynein inh conf inactive.
Screening O=c1cc(-c2ccc(Cl)cc2)oc(=O)[nH]1 returned Dynein cargo inh 0.14, b-catenin transl 0 and Ins promoter up -0.61.
`Cc1ccc(C(=O)/C=C\C(=O)c2ccc(C)cc2)cc1` gave Dynein cargo inh -7.2*, b-catenin transl -1, Ins promoter up 0.45, Autophagy mod active, MT stabilize HCS 2 and Dynein inh conf active.
Screening O=C(NCCO)/C(=C\c1ccc([N+](=O)[O-])o1)NC(=O)c1ccccc1 returned Dynein cargo inh -0.35, b-catenin transl 1, Ins promoter up 0.23, Autophagy mod inactive and MT stabilize HCS 3.
For Cc1nn(C)c(Cl)c1CN1CCC(CO)(CCOc2ccccc2)CC1 the results were Dynein cargo inh -0.83, b-catenin transl -1, Autophagy mod inactive and MT stabilize HCS 2.
Screening CCn1c2ccccc2c2cc(NC(=O)c3cccc(OC)c3OC)ccc21 returned Dynein cargo inh -0.4, b-catenin transl -5, Ins promoter up -1.3, Autophagy mod inactive and MT stabilize HCS 5.
Screening Cc1nc2sc3c(c2c(=O)[nH]1)CCCCC3 returned Dynein cargo inh 1.1, b-catenin transl 1 and Ins promoter up 0.54.
For O=[N+]([O-])c1ccc(N/N=C/c2cn(Cc3ccc(F)cc3)c3ccccc23)nc1 the results were Dynein cargo inh -5.4, b-catenin transl 0, Autophagy mod active, MT stabilize HCS 5 and Dynein inh conf inconclusive.
`COc1ccc(N2CC(C(=O)N/N=C/c3ccc([N+](=O)[O-])cc3)CC2=O)cc1` (centres undefined) gave Dynein cargo inh 0.56, b-catenin transl -1, Ins promoter up -0.07, Autophagy mod inactive and MT stabilize HCS 3.
Screening O=C(CCC1COc2ccccc2O1)N1CCCC1 (centres undefined) returned Dynein cargo inh -0.11, Ins promoter up -0.28, Autophagy mod inactive and MT stabilize HCS 3.
`Cc1ccc(C(=O)NC(C#N)=C(Cl)Cl)cc1` gave Dynein cargo inh -4.3*, b-catenin transl 0, Ins promoter up -0.78, Autophagy mod inactive, MT stabilize HCS 6 and Dynein inh conf active.
For Cc1[nH]c2ccccc2c1/C=N/Nc1ccc([N+](=O)[O-])cc1 the results were Dynein cargo inh -3.9, b-catenin transl 0, Autophagy mod active, MT stabilize HCS 5 and Dynein inh conf inactive.
CCCN1CCN(S(=O)(=O)c2ccc3c(c2)OCCO3)CC1 was read as Dynein cargo inh 0.14, b-catenin transl -5, Ins promoter up 0.2, Autophagy mod inactive and MT stabilize HCS 5.
Screening COc1ccc(OC)c(-n2c(=S)[nH]c3cc(C(=O)N(C)Cc4ccccc4)ccc3c2=O)c1 returned Dynein cargo inh 0.23, b-catenin transl -2, Ins promoter up -0.82, Autophagy mod inactive and MT stabilize HCS 3.
Screening O=[N+]([O-])c1c(NCCCO)cc(SCc2ccco2)c2nonc12 returned Dynein cargo inh -3.5*, b-catenin transl 0, Ins promoter up 0.11, Autophagy mod inactive, MT stabilize HCS 6 and Dynein inh conf active.
O=C1COc2ccc(C(=O)CCl)cc2N1 was read as Dynein cargo inh -4*, b-catenin transl 1, Ins promoter up -0.12 and Dynein inh conf active.
COc1cc2c3nnc(-c4ccccc4)c-3cn(Cc3ccccc3F)c2cc1OC was read as Dynein cargo inh 1.4, b-catenin transl 0, Autophagy mod inactive and MT stabilize HCS 5.
For COCCCNc1nc2c(-c3ccc(Cl)cc3)nnn2c2ccccc12 the results were Dynein cargo inh -4.2*, b-catenin transl 4, Ins promoter up -1.4, Autophagy mod inactive, MT stabilize HCS 3 and Dynein inh conf inactive.
COc1ccc(-c2nn(C)c3sc(C(=O)N4CCOCC4)cc23)cc1OC was read as Dynein cargo inh -0.34, b-catenin transl 1, Ins promoter up -0.51, Autophagy mod inactive and MT stabilize HCS 2.
For CCc1ccc(/C=C/C(=O)c2c(C)cc(C)[nH]c2=O)cc1 the results were Dynein cargo inh -4*, b-catenin transl 1, Ins promoter up 0.08, Autophagy mod inactive, MT stabilize HCS 5 and Dynein inh conf active.
`CCCc1nc2oc3c(Cl)ncnc3c2c2c1CCCC2` gave Dynein cargo inh -5.5*, b-catenin transl -1, Ins promoter up -0.34 and Dynein inh conf inconclusive.
For C=C1C(=O)C=C2CN(C(=O)c3ccccc3)[C@@](Cc3ccc(F)cc3)(C(=O)OC)[C@@H]12 the results were Dynein cargo inh -5*, b-catenin transl 0, Ins promoter up inconclusive, Autophagy mod inactive, MT stabilize HCS 27 and Dynein inh conf active.
`O=[N+]([O-])c1ccc(-c2ccc(/C=N/Nc3nc(N4CCCCC4)nc(N4CCCCC4)n3)o2)cc1` gave Dynein cargo inh -7.3, b-catenin transl -2, Autophagy mod active, MT stabilize HCS 5 and Dynein inh conf inactive.
For O=C(CCc1nc2ccccc2c(=O)[nH]1)OCCOc1ccc(Cl)cc1 the results were Dynein cargo inh -0.27, b-catenin transl -6, Ins promoter up 0.55, Autophagy mod inactive and MT stabilize HCS 6.
COc1ccc(NC(=S)NCCN2CCOCC2)cc1 was read as Dynein cargo inh 0.08, b-catenin transl 3, Ins promoter up -0.32, Autophagy mod inactive and MT stabilize HCS 2.
CCOC(=O)C1(CCCc2ccccc2)CCN(C(=O)C2=C(C)OCCO2)CC1 was read as Dynein cargo inh -3.5*, b-catenin transl 2, Ins promoter up -0.44, Autophagy mod inactive, MT stabilize HCS 6 and Dynein inh conf inconclusive.
For COc1cccc(CNC(=O)Cn2ncc3c(=O)oc4ccccc4c32)c1 the results were Dynein cargo inh 0.56, b-catenin transl 1 and Ins promoter up -0.97.
`O=C(COc1ccccc1)NCc1ccccc1` gave Dynein cargo inh 0.53, Ins promoter up 0.8, Autophagy mod inactive and MT stabilize HCS 2.
`COc1ccc(CCN(CC(=O)NC2CCCC2)C(=O)Cn2nnc(-c3ccc(C)o3)n2)cc1OC` gave Dynein cargo inh -0.63, b-catenin transl -5, Ins promoter up -0.12, Autophagy mod inactive and MT stabilize HCS 1.
